Results from different studies.
Target: Mitogen-activated protein kinase 12 (MAPK12, Homo sapiens, UniProt P53778)
One construct used (P53778 1-367): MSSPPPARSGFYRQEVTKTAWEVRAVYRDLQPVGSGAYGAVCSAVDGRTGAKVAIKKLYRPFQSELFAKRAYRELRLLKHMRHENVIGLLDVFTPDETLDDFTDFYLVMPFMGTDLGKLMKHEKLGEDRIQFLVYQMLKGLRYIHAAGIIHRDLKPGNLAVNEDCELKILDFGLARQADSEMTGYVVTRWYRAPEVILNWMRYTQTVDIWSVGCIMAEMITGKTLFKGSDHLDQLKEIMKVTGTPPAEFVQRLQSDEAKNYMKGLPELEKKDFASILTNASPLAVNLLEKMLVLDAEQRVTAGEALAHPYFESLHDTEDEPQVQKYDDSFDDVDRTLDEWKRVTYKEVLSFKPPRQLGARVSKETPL

Structure (SMILES) | assay | conditions | quantity | result
FC(F)c1nc2ccccc2n1-c1nc(N2CCOCC2)nc(N2CCOCC2)n1 | enzyme activity, inhibitor | 10 µM | remaining activity | 92%
CC1CCCN1c1nccc(-c2cnn3ncccc23)n1 (stereo not shown) | binding | 1 µM | remaining binding | 90%
O=C1NC(=O)c2cc(Nc3ccc(F)cc3)c(Nc3ccc(F)cc3)cc21 | cell-free assay | 0.5 µM | remaining signal | 93.6%
COc1cc(Cl)c(C(=O)N[C@@H](CN[C@H]2CC[C@@H](N)CC2)Cc2ccc(C#N)cc2)cc1-c1ccc(CN[C@H](C)c2ccc(C)cc2)o1 | enzyme activity, inhibitor | 1 µM | remaining activity | 109%
Cc1ccc(C(=O)Nc2ccc(CN3CCN(C)CC3)c(C(F)(F)F)c2)cc1C#Cc1cnc2cccnn12 | enzyme activity, inhibitor | 23.5 nM | remaining activity | 70%
Cc1nccc(COC(=O)N2C[C@@H]3[C@@H](CNC(=O)c4ccc5[nH]nnc5c4)[C@@H]3C2)n1 | cell-free assay, competition with immobilised ligand | 1 µM | remaining binding | 79%
CC/C(=N\NC(=O)NCc1cccc(O)c1)c1ccc(O)c(C)c1O | enzyme activity, inhibitor | 0.1 µM | inhibition | -1.6%
CC(=O)C1=C(C)N(c2cccc(C(F)(F)F)c2)C(=O)N[C@@H]1c1ccc(C#N)nc1 | cell-free assay, competition with immobilised ligand | 1 µM | remaining binding | 77.4%
CCN(CC)CCNC(=O)c1c(C)[nH]c(/C=C2\C(=O)Nc3ccc(F)cc32)c1C | enzyme activity, inhibitor | 0.3 µM | inhibition | -10%
Nc1c(C(=O)NCc2ccc(C(=O)NCCCC3CCCCC3)cc2)cnn1-c1ccccc1 | cell-free assay, competition with immobilised ligand | 0.1 µM | remaining binding | 100%
O=C1Nc2ccc(Cl)cc2C1=Cc1cc(Cl)c(O)c(Cl)c1 | cell-free assay | 0.5 µM | remaining signal | 90.5%
COc1cc2ncnc(Nc3ccc(Oc4ccccc4)cc3C)c2cc1OC | enzyme activity, inhibitor | 1 µM | inhibition | 4%
CC(C)(C)c1nc2c(s1)c1nc(N)ncc1c1ccc(NS(=O)(=O)c3c(F)cccc3F)c(F)c12 | enzyme activity, inhibitor, radiometric | 1 µM | remaining activity | 100%
CCOC(=O)c1cc2cc(-c3cc(C(=O)NCc4ccc(C(=O)O)cc4)nn3C)ccc2[nH]1 | cell-free assay, competition with immobilised ligand | 0.1 µM | remaining binding | 77%
CN1CC(Oc2cnc(C#N)cc2-c2ccn3nc(NC(=O)C4CC4)cc3c2)C1 | enzyme activity, inhibitor | 1 µM | inhibition | -1%
Cc1c(NC(=O)c2cc(C(N)=O)nc3cc(F)ccc23)c(C(F)(F)F)nn1Cc1ccc(C(C)(C)C)cc1 | cell-free assay, competition with immobilised ligand | 1 µM | remaining binding | 56%
Nc1nc(Nc2ccccc2)sc1C(=O)c1c(F)cccc1F | enzyme activity, inhibitor | 10 µM | remaining activity | 77%
CS(=O)(=O)c1cc(C2(NC(=O)c3cncc4c3cnn4-c3ccc(F)cc3)CC2)ccn1 | cell-free assay, competition with immobilised ligand | 1 µM | remaining binding | 100%
Cc1sc(C(=O)NC2COC2)cc1-n1cc(NC(=O)Nc2c(F)cccc2Cl)cn1 | enzyme activity, inhibitor | 10 µM | remaining activity | 90.5%
